# Paper PMC8724909 (Molecular Systems Design & Engineering, 2021)
# Tests used:
# [1] = test system: Galleria mellonella larvae; assay: Toxicity in Galleria mellonella larvae; assay type: in vivo; details: uninfected larvae injected with 10, 25, 50, 100 and 200 mg per body weight kg
# Procedure, shortened: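 Age- and weight-defined larvae, stored at 15 °C without food, were used uninfected. Groups of 10 larvae received hemocoel injections of test compound or nalidixic acid at 10, 25, 50, 100 and 200 mg/kg body weight, given with a 10 μl syringe.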
# [2] = test system: E. coli CFT073 nalidixic acid resistant line; assay: Galleria mellonella infection model, survival; assay type: in vivo; details: nalidixic acid at 50 mg per body weight kg; 48 h
# Procedure, shortened: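 Nalidixic acid-resistant strain was grown overnight in Mueller-Hinton II broth and washed twice in PBS. Larvae got 10^7 CFU in 10 μl PBS into the hemocoel via the first left proleg, then treatment via the second right proleg. Monotherapy doses were 10–100 mg/kg. Controls were PBS-only and untreated infected larvae. Larvae were kept at 37 °C for 48 h, with survival scored every 6 h.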
compound,measurement,setting,value
"CCn1cc(C(=O)O)c(=O)c2ccc(C)nc21 [Nalidixic acid, nalidixic acid]",toxicity in larvae,[1],no toxicity
same,"improvement of survival of infected larvae, monotherapy",[2],approximately 25%
